Data as given in ChEMBL document CHEMBL1150046, “Three new cyclic peroxides from the marine sponge Plakortis aff simplex” (2003).

What was measured:
Format in all cases: functional
DU-145 = assay: Growth inhibition of human DU145 cells after 72 hrs by SRB assay; settings: DU-145, 72 h
How it was run: (§1)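 Cells kept in RPMI 1640 with 10% FBS, 2 mM L-glutamine, penicillin and streptomycin at 37 °C, 5% CO2. They were seeded at 5000 per well and allowed to attach in drug-free medium (24 h; also stated as 18 h). Compound dilutions in DMSO/EtOH were added for 72 h. Cells were fixed with cold TCA, stained with SRB, solubilised in Tris and read at 490 nm.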

SK-MEL-28 = assay: Growth inhibition of human SK-MEL-28 cells after 72 hrs by SRB assay; settings: SK-MEL-28, 72 h; how it was run: as §1
HT-29 = assay: Growth inhibition of human HT-29 cells after 72 hrs by SRB assay; settings: HT-29, 72 h; how it was run: as §1
PANC-1 = assay: Growth inhibition of human PANC1 cells after 72 hrs by SRB assay; settings: PANC-1, 72 h; how it was run: as §1
[1] = Growth inhibition of human IGROV cells after 72 hrs by SRB assay; how it was run: as §1
A549 = assay: Growth inhibition of human A549 after 72 hrs by SRB assay; settings: A549, 72 h; how it was run: as §1
LoVo [2] = assay: Growth inhibition of human LoVo after 72 hrs by SRB assay; how it was run: as §1
SK-OV-3 = assay: Growth inhibition of human SKOV3 cells after 72 hrs by SRB assay; settings: SK-OV-3, 72 h; how it was run: as §1
LNCaP = assay: Growth inhibition of human LNCAP cells after 72 hrs by SRB assay; how it was run: as §1
K562 = assay: Growth inhibition of human K562 cells after 72 hrs by SRB assay; settings: K562, 72 h; how it was run: as §1
LoVo [3] = assay: Growth inhibition of human Doxorubicin-resistant LoVo cells after 72 hrs by SRB assay; how it was run: as §1
SK-BR-3 = assay: Growth inhibition of human SKBR3 cells after 72 hrs by SRB assay; settings: SK-BR-3, 72 h; how it was run: as §1
[4] = Growth inhibition of human IGROV-ET cells after 72 hrs by SRB assay; how it was run: as §1
[5] = read-out: LC50 (the source's name)

In the case of `C[C@]1(CCCCCCCCCCc2ccccc2)C[C@](C)(CC(=O)O)OO1` [ANDAVADOIC ACID], the GI50 (DU-145) is reported as 627 nM, the TGI (DU-145) is reported as 991 nM and the CC50 (DU-145; [5]) is reported as 1560 nM. For the same compound, the GI50 (SK-MEL-28) was 698 nM, the TGI (SK-MEL-28) was 1140 nM and the CC50 (SK-MEL-28; [5]) was 1860 nM. The GI50 (HT-29) was 643 nM, the TGI (HT-29) was 1130 nM and the CC50 (HT-29; [5]) was 1980 nM. It also gave a GI50 (PANC-1) of 526 nM, a TGI (PANC-1) of 961 nM and a CC50 (PANC-1; [5]) of 1750 nM. It also gave a GI50 [1] of 102 nM, a TGI [1] of 261 nM and a CC50 [1, 5] of 1830 nM. The GI50 (A549) was 714 nM, the TGI (A549) was 1290 nM and the CC50 (A549; [5]) was 2330 nM. The GI50 (LoVo [2]) was 635 nM, the TGI (LoVo [2]) was 1210 nM and the CC50 (LoVo [2]; [5]) was 2310 nM. For the same compound, the GI50 (SK-OV-3) was 698 nM, the TGI (SK-OV-3) was 1120 nM and the CC50 (SK-OV-3; [5]) was 1810 nM. It also gave a GI50 (LNCaP) of 478 nM, a TGI (LNCaP) of 863 nM and a CC50 (LNCaP; [5]) of 1560 nM. For the same compound, the GI50 (K562) was 497 nM, the TGI (K562) was 1010 nM and the CC50 (K562; [5]) was 2070 nM. For the same compound, the GI50 (LoVo [3]) was 539 nM, the TGI (LoVo [3]) was 951 nM and the CC50 (LoVo [3]; [5]) was 1680 nM. It also gave a GI50 (SK-BR-3) of 914 nM, a TGI (SK-BR-3) of 1690 nM and a CC50 (SK-BR-3; [5]) of 2660 nM. The GI50 [4] was 133 nM, the TGI [4] was 390 nM and the CC50 [4, 5] was 1340 nM.
